NPY-Y1 antag: antagonists of human neuropeptide Y receptor Y1 | P25929 | HEK293-CNG Y1 cells, membrane potential fluorescence; NPY at EC95, then isoproterenol | inhibition, % at 3.6 µM | actives 1% (n = 200,000);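 active = inhibition above the campaign mean inhibition of all tested compounds plus 3 SD, cut at about 20% in these data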;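 note: 0% = DMSO wells given NPY plus isoproterenol and 100% = isoproterenol alone without NPY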
Target sequence (P25929 whole entry, looked up): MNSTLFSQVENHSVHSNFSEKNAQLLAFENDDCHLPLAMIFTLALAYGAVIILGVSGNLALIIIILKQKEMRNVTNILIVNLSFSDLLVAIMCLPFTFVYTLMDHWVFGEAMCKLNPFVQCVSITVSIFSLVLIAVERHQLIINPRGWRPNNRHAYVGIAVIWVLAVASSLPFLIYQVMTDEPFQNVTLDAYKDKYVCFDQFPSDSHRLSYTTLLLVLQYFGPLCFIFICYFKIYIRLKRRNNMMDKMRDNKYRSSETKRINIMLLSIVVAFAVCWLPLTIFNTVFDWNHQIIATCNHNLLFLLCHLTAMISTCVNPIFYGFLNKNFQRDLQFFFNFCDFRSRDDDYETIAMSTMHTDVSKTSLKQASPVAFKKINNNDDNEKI
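Material: HEK293 cells co-expressing NPY Y1 receptor and cyclic-nucleotide gated channel. Timing: compound incubation 1 h at room temperature, readout 45 min post-stimulation. Signal: fluorescence, membrane potential probe.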
Wee1 degr inh: inhibitors of human Wee1 degradation. AID 1321. P30291. reporter increase, % at 5 µM. actives 1.2% (n = 220,000). HeLa Luc-Wee1K328M stability, luciferase luminescence; 100% = proteasome inhibitor MG132 effect;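 active = activation above the mean of all tested compounds plus 3 SD, set per screening run, cut at about 8.8% in these data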;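 note: cells exposed to compound for 20 h before luminescence read; 0% = DMSO alone and 100% = MG132 at 30 µM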
Hsp70 act: switches on Hsp70 transcription. HeLa Hsp70 promoter luciferase reporter, luminescence; scaled: vehicle 0, proteasome-inhibitor control 100%. activation, % at 10 µM. actives 0.04% (n = 200,000);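 active = activation above the mean across all tested compounds plus 3 SD, cutoff set per campaign, cut at about 5.5% in these data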;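 note: 100% = MG132 at 30 µM as the positive control and 0% = DMSO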
NPY-Y2 antag: antagonists of human neuropeptide Y receptor Y2; AID 793; actives 0.99% (n = 140,000); inhibition, % at 2.7 µM; P49146; NPY-Y2 expressing cells, antagonist mode; in the data active = inhibition above about 17%;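 note: 0% = vehicle with agonist challenge and 100% = reference antagonist with challenge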
NPY-Y2 PAM-ag: human NPY-Y2 potentiation or agonism, primary screen | activation, % at 3.6 µM | actives 0.45% (n = 220,000) | cells expressing NPY-Y2, potentiator/agonist read-out; in the data active = activation above about 27%;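 note: cells stimulated with NPY near EC25 plus isoproterenol at EC100; 0% = vehicle plus submaximal agonist and 100% = vehicle plus saturating agonist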
NPY-Y1 PAM-ag: potentiates or activates human NPY-Y1 receptor. NPY-Y1 expressing cells, potentiator/agonist activation. P25929. AID 1304. activation, % at 3.6 µM. actives 0.37% (n = 220,000); in the data active = activation above about 33%, passing the limit was not always enough;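 note: cells stimulated with NPY at EC10 then isoproterenol at EC100; 0% = low agonist plus stimulus and 100% = saturating agonist plus stimulus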
NPY1 antag ctr: human NPY-Y1 antagonism in NPY-Y2 counter-screen; shares compounds with NPY-Y2 antag; cell-based NPY-Y1 antagonism counterscreen; inhibition, % at 3.6 µM; actives 19% (n = 710); in the data active = inhibition above about 20%;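 note: cells challenged with NPY then isoproterenol with cAMP sensed through a CNG channel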
NPY-Y2 ant conf: confirmation of human neuropeptide Y receptor Y2 antagonists | actives 32% (n = 710) | HEK293 NPY-Y2 CNG channel, membrane potential fluorescence | inhibition, % at 2.8 µM | shares compounds with NPY-Y2 antag;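 active = mean inhibition of triplicate wells above the hit cutoff set in the primary screen, cut at about 17% in these data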;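 note: 0% = DMSO with NPY challenge and 100% = BIIE0246 high control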
Starred values were filed as active, the others as inactive; x = not tested or not shown. Only some compounds are listed: those with a hit (about 3% of all), similar ones and a draw of the others.

SMILES	NPY-Y1 antag	Wee1 degr inh	Hsp70 act	NPY-Y2 antag	NPY-Y2 PAM-ag	NPY-Y1 PAM-ag	NPY1 antag ctr	NPY-Y2 ant conf
COc1ccc(OCCNc2cc(N3CCCCC3)ccc2[N+](=O)[O-])cc1	7	-2	0	18*	-7	-12	4	7
COc1ccc(OC(C)C(=O)Nc2ccccc2C(F)(F)F)cc1 (stereo not given)	0	3	0	0	9	-5	x	x
COC(=O)c1ccc(Cl)c(NS(=O)(=O)c2ccc3c(c2)OCCO3)c1	6	6	0	6	5	-19	x	x
Cc1cccc(NC(=S)N(CCN(C)C)Cc2cc3cccc(C)c3[nH]c2=O)c1	8	0	0	8	-12	-53	x	x
CCCn1c(=O)c2ccccc2n2c(SCCOc3ccc(C)cc3)nnc12	8	0	0	20*	-13	-20	15	11
Cc1cc(C(=O)NNC2CC(=O)N(c3ccc4ccccc4c3)C2=O)c(C)o1 (stereo not given)	5	-1	0	x	-1	-12	x	x
O=P(CCCCCCCCCP(=O)(c1ccccc1)c1ccccc1)(c1ccccc1)c1ccccc1	-7	-1	0	18*	-16	27	2	111*
Cc1onc(-c2ccccc2Cl)c1C(=O)Nc1sc2c(c1C#N)CCC2	3	-1	1	26*	-79	-51	9	18*
CC(C)(C)c1ccc(S(=O)(=O)Nc2cccc(C3OCCCO3)c2)cc1	4	1	0	3	-7	10	x	x
COc1ccc(S(=O)(=O)c2nnn(-c3ccccc3Cl)c2N)cc1	0	2	0	x	10	13	x	x
CCCN=C(C)C1=C(O)c2ccccc2C1=O	3	9.1*	1	0	3	-47	x	x
Cc1cc2c(cc(C(=O)N3CCC(C(=O)N4CCCC4)CC3)n2Cc2c(F)cccc2Cl)o1	26*	-3	0	21*	-13	-2	x	x
Clc1ccc(CSc2nnc(/C=C/c3ccccc3)o2)cc1	1	0	0	18*	-9	-19	24*	21*
O=C(COC(=O)COc1ccccc1[N+](=O)[O-])NC1CCCC1	3	10*	0	4	2	-11	x	x
O=C(/C=C/c1cccc2ccccc12)c1ccncc1	-4	-2	0	20*	8	-4	11	19*
CSc1ccc(Cl)c(C(=O)NCCOc2cc(C)ccc2C(C)C)c1	0	1	0	17*	-36	-16	6	7
O=C(CN(c1ccccn1)S(=O)(=O)c1ccc(F)cc1)Nc1ccc(F)cc1F	7	-1	0	x	9	-1	x	x
CCCOc1ccc(C2(C(=O)O)CCCC2)cc1	7	0	0	44*	-2	1	8	6
CCC(=O)N1CCN(c2ccc(Cl)cc2NC(=O)Cc2ccccc2)CC1	19	0	0	21*	10	-10	12	15
CCNc1ccc2noc3c2c1C(=O)c1ccccc1-3	15	0	0	45*	49*	72*	15	8
CCOc1ccc(C(=O)NC(=S)Nc2ccc(N3CCCCC3)cc2)cc1[N+](=O)[O-]	-1	4	0	29*	-7	-12	78*	91*
CCN(CCn1cccn1)Cc1nc(Cc2cccc(F)c2)no1	-2	-1	0	x	7	1	x	x
CN(C)S(=O)(=O)c1cccc(NC(=O)c2ccncc2)c1	1	0	0	1	-4	5	x	x
Cc1ccc(OCCCCN(C)Cc2ccccc2)c(Br)c1	11	2	0	18*	-16	-41	13	18*
Cn1c(=O)c2[nH]c(N/N=C(/C#N)C(N)=O)nc2n(C)c1=O	x	2	x	x	-7	-9	x	x
SMILES	NPY-Y1 antag	Wee1 degr inh	Hsp70 act	NPY-Y2 antag	NPY-Y2 PAM-ag	NPY-Y1 PAM-ag	NPY1 antag ctr	NPY-Y2 ant conf
Cc1ccc2cc3c(N)c4c(C)ccc(C)c4nc3nc2c1	0	-1	0	x	-9	-13	x	x
Cc1ccc(NC(=O)c2c(C(F)(F)F)nn(C)c2SCc2ccc(Cl)cc2)cc1C	18	0	0	17*	-14	-17	13	10
COc1ccc(C2CC(c3ccc4ccccc4c3)=NN2C(=O)CN2CCC(C(N)=O)CC2)cc1 (stereo not given)	17	0	0	x	-20	-46	x	x
Fc1ccc(NC(=S)Nc2ccc(Br)cc2)cc1	0	-1	0	0	-1	-6	x	x
CCOc1ccc(OCC)c(NC(=O)CCCN2C(=S)NC(C)(C)CC2C)c1 (stereo not given)	5	-2	0	-1	7	-19	x	x
c1cnc(NC2CCCCCC2)nc1	1	0	0	1	15	-1	x	x
CCc1cccc(CC)c1NC(=O)c1ccccc1CCc1ccccc1	2	-1	0	19*	-6	-48	28*	17
O=C(Cc1ccc2c(c1)CCCC2)Nc1ccc2ccccc2c1	18	0	0	18*	-14	-11	11	13
O=C1CCC(C(=O)OCc2ccccc2)N1 (stereo not given)	6	3	0	1	-21	1	x	x
O=C(c1ccccn1)N(Cc1ccco1)C1(C(=O)NC2CCCCC2)CCCCC1	19	1	0	32*	1	2	11	6
CCOc1nc(SCCOc2ccc(Cl)cc2Cl)nc(N(C)C)n1	10	-3	-1	20*	-16	-39	20	44*
CCc1nc2ccccc2c(C(=O)OCc2nnc(-c3ccccc3)o2)c1C	13	0	0	18*	-20	-57	26*	25*
N/C(Cc1nc(-c2ccc(Cl)cc2)cs1)=N/O	x	1	x	x	-4	3	x	x
CCn1c(SCC(=O)NCc2ccco2)nnc1C(C)C	-5	2	0	23*	9	16	0	1
OCC1CCCN(c2nc(CN3CCCCC3)nc3scc(-c4ccccc4)c23)C1 (stereo not given)	17	1	0	23*	4	-21	18	17
CCOC(=O)C1CCN(Cc2cn(C)nc2-c2ccc(Oc3ccccc3)cc2)CC1	13	-3	0	x	-32	-6	x	x
O=C(Nc1cccn(Cc2c(Cl)cccc2Cl)c1=O)c1c(Cl)cccc1Cl	9	-3	0	20*	11	4	12	9
O=c1cc(C(F)(F)F)oc2c1ccc1ccccc12	1	2	0	4	-12	-45	x	x
